These results are taken from ChEMBL document CHEMBL1150387, “Development and experimental validation of a docking strategy for the generation of kinase-targeted libraries” (J Med Chem, 2008).

The target in test [1] is Tyrosine-protein kinase Lck (Homo sapiens) (UniProt P06239). The test is described as follows: Inhibition of Lck at 10 uM by HTRF assay relative to control. In short, it runs like this: (§1)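 HTRF kinase assay, one panel of kinases. Inhibitor stock 50 µM in 100% DMSO; tested at 10 µM. ATP and substrate at final levels near Km. Final buffer: 50 mM Hepes/NaOH pH 7.4, 40 µM Na3VO4, 0.005% Tween-20, 1 mM DTT, MnCl2 or MgCl2 at kinase-dependent levels. Started by adding ATP/substrate. Reaction run at room temperature, time varied by kinase. Detection mix in 50 mM Hepes pH 7.4, 0.1% BSA, 150 mM KF, incubated ≥1 h at room temperature. Activity expressed as % of uninhibited control; n=2.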
A general note: Time-resolved FRET reads energy transfer from a long-lived donor to a nearby acceptor.

Test [2] addresses Tyrosine-protein kinase Lyn (Homo sapiens) (UniProt P07948). The test is described as follows: Inhibition of Lyn at 10 uM by HTRF assay relative to control. In outline: as §1
Test [3] concerns the target Mitogen-activated protein kinase 8 (Homo sapiens) (UniProt P45983). The test is described as follows: Inhibition of JNK1 at 10 uM by HTRF assay relative to control. In outline:
as §1

Test [4] addresses T1, Tyrosine-protein kinase JAK3 (Homo sapiens) (UniProt P52333).
T1 sequence (whole entry): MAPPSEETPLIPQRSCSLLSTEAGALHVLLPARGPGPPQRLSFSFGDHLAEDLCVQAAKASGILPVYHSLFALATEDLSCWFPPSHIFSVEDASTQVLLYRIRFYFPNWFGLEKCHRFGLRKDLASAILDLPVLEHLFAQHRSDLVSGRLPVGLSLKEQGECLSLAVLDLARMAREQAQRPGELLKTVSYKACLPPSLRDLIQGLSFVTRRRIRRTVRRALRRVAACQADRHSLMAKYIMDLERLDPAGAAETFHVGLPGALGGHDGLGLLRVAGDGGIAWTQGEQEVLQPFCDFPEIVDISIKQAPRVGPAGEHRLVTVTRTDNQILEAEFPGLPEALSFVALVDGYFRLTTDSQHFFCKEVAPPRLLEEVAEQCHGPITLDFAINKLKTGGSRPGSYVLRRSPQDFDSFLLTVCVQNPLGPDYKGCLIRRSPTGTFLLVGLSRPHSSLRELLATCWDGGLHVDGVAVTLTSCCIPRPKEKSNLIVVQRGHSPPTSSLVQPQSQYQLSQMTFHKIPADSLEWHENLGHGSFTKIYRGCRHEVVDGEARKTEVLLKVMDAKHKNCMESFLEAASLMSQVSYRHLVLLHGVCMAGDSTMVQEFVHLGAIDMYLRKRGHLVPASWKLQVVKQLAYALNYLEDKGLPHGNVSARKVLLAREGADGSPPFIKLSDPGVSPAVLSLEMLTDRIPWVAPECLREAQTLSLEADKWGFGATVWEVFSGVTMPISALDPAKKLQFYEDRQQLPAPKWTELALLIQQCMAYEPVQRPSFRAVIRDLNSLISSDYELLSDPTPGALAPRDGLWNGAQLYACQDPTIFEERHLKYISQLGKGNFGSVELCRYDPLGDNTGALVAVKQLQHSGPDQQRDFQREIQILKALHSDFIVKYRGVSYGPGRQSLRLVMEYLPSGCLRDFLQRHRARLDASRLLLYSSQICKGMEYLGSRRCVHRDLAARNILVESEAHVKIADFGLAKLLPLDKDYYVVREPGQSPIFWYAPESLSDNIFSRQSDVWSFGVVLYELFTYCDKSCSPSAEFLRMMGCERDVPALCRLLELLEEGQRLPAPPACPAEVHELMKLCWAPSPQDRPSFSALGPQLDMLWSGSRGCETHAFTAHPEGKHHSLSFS
The test is described as follows: Inhibition of JAK3 at 10 uM by HTRF assay relative to control. In short, it runs like this: as §1

Test [5] has as its target T2, Inhibitor of nuclear factor kappa-B kinase subunit beta (Homo sapiens) (UniProt O14920).
T2 sequence (whole entry): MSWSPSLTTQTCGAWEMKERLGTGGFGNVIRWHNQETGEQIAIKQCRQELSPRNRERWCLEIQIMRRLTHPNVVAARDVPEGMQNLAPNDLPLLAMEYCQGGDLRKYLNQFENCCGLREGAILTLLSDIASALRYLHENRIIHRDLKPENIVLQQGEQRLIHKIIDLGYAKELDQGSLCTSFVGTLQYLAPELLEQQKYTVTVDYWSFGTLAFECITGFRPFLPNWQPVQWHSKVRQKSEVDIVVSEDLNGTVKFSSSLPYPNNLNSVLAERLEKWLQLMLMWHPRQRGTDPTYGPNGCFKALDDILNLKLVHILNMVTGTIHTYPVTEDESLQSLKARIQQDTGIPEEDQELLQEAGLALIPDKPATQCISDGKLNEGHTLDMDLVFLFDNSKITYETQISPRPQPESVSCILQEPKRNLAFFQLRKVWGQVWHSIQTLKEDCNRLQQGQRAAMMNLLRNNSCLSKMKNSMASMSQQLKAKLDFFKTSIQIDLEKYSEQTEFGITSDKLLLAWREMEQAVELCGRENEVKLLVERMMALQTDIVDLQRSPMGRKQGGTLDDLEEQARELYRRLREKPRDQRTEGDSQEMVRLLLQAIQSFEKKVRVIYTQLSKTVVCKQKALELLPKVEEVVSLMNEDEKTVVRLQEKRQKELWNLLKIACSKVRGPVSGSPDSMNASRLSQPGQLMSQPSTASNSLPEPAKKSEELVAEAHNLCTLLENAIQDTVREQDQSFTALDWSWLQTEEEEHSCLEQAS
The test is described as follows: Inhibition of IKK-beta at 10 uM by HTRF assay relative to control. In short, it runs like this: as §1

Test [6] has as its target Serine/threonine-protein kinase Chk2 (Homo sapiens) (UniProt O96017). Nature of the test: Inhibition of CHK2 at 10 uM by HTRF assay relative to control. In outline:
as §1

In test [7] the target is Rho-associated protein kinase 2 (Homo sapiens) (UniProt O75116). The test is described as follows: Inhibition of ROCK2 at 10 uM by HTRF assay relative to control. In short, it runs like this: as §1
Test [8] deals with Mitogen-activated protein kinase 14 (Homo sapiens) (UniProt Q16539). Nature of the test: Inhibition of p38alpha at 10 uM by HTRF assay relative to control. In outline: as §1
Test [9] concerns the target Epidermal growth factor receptor (Homo sapiens) (UniProt P00533). Nature of the test: Inhibition of EGFR at 10 uM by HTRF assay relative to control. In short, it runs like this: as §1
Test [10] addresses Receptor-type tyrosine-protein kinase FLT3 (Homo sapiens) (UniProt P36888). The test is described as follows: Inhibition of FLT3 at 10 uM by HTRF assay relative to control. In outline:
as §1

Chain of Receptor-type tyrosine-protein kinase FLT3 (Homo sapiens) (P36888 whole entry): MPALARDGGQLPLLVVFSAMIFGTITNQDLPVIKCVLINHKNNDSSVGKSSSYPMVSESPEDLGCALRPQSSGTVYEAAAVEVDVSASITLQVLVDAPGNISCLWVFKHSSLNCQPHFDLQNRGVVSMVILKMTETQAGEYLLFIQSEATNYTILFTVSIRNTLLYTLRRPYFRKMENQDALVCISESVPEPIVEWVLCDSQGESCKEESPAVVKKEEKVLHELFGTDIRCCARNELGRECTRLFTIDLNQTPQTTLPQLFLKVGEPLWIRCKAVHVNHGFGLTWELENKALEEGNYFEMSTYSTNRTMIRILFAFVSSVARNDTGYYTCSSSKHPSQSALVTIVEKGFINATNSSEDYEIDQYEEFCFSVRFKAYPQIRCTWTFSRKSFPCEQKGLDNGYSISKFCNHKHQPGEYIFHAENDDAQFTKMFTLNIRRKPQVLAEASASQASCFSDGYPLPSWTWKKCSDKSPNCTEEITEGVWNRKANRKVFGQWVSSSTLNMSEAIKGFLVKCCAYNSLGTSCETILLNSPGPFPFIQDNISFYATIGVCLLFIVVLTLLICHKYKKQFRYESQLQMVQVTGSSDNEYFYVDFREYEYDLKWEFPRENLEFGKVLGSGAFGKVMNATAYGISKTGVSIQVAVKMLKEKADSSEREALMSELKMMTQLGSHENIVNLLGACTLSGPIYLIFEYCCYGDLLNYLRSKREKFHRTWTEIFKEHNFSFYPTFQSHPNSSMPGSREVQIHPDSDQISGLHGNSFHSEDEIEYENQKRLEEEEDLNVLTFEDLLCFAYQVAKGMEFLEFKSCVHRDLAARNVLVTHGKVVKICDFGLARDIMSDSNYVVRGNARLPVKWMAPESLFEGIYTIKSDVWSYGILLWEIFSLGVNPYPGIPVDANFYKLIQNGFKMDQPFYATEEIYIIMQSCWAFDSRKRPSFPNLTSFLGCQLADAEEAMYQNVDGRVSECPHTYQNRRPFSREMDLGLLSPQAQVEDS
Chain of Tyrosine-protein kinase Lyn (Homo sapiens) (P07948 2-512 limits assumed): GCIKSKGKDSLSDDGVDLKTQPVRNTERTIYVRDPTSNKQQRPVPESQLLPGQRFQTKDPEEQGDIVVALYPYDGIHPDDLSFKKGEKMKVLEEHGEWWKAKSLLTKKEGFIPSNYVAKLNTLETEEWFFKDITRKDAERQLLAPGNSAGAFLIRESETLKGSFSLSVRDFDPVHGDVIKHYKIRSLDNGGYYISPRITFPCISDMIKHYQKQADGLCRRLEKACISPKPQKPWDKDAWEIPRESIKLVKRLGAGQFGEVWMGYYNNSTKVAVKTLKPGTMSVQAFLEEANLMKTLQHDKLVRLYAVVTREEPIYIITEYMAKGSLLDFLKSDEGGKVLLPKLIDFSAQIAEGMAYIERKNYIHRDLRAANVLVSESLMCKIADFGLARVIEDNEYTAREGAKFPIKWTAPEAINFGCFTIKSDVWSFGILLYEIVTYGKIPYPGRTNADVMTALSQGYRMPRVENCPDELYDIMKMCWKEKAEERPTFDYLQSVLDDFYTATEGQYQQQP
Chain of Mitogen-activated protein kinase 14 (Homo sapiens) (Q16539 whole entry): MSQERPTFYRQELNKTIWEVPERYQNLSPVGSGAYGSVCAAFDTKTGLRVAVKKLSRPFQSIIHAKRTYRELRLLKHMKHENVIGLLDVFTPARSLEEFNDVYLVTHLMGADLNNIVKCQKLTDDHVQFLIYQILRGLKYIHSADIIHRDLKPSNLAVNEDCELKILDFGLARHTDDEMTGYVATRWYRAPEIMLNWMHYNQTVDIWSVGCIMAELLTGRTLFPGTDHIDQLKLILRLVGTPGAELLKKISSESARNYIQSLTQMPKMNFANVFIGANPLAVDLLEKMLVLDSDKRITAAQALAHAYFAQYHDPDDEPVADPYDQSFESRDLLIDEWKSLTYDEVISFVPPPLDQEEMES
Chain of Tyrosine-protein kinase Lck (Homo sapiens) (P06239 2-509 limits assumed): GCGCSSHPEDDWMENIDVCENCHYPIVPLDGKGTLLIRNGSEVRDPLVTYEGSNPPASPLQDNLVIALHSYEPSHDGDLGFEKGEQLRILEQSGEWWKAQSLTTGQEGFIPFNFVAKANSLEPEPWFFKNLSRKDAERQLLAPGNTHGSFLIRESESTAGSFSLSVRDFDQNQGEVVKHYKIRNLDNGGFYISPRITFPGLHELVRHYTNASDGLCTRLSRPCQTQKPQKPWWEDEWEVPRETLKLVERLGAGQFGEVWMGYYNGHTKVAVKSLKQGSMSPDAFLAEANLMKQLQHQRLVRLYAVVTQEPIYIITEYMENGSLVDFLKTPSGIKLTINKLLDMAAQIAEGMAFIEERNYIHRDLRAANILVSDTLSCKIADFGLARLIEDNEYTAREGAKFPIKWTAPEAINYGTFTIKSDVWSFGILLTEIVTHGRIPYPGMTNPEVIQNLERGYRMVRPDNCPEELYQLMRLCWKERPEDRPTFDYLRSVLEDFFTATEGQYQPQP
Chain of Serine/threonine-protein kinase Chk2 (Homo sapiens) (O96017 whole entry): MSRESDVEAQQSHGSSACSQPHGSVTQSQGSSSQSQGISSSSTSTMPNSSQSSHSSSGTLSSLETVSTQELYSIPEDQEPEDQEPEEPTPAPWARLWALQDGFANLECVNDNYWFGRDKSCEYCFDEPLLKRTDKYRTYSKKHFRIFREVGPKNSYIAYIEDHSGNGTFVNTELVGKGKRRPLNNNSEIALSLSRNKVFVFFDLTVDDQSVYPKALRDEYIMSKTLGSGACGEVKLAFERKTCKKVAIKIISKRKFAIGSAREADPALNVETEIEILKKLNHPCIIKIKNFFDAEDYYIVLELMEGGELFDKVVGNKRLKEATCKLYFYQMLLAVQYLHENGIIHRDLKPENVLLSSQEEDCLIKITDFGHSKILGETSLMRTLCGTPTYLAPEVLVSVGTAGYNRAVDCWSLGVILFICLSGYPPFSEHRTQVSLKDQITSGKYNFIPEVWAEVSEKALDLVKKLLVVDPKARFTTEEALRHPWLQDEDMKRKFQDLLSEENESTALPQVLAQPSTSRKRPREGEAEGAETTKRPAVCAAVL
Chain of Rho-associated protein kinase 2 (Homo sapiens) (O75116 whole entry, looked up): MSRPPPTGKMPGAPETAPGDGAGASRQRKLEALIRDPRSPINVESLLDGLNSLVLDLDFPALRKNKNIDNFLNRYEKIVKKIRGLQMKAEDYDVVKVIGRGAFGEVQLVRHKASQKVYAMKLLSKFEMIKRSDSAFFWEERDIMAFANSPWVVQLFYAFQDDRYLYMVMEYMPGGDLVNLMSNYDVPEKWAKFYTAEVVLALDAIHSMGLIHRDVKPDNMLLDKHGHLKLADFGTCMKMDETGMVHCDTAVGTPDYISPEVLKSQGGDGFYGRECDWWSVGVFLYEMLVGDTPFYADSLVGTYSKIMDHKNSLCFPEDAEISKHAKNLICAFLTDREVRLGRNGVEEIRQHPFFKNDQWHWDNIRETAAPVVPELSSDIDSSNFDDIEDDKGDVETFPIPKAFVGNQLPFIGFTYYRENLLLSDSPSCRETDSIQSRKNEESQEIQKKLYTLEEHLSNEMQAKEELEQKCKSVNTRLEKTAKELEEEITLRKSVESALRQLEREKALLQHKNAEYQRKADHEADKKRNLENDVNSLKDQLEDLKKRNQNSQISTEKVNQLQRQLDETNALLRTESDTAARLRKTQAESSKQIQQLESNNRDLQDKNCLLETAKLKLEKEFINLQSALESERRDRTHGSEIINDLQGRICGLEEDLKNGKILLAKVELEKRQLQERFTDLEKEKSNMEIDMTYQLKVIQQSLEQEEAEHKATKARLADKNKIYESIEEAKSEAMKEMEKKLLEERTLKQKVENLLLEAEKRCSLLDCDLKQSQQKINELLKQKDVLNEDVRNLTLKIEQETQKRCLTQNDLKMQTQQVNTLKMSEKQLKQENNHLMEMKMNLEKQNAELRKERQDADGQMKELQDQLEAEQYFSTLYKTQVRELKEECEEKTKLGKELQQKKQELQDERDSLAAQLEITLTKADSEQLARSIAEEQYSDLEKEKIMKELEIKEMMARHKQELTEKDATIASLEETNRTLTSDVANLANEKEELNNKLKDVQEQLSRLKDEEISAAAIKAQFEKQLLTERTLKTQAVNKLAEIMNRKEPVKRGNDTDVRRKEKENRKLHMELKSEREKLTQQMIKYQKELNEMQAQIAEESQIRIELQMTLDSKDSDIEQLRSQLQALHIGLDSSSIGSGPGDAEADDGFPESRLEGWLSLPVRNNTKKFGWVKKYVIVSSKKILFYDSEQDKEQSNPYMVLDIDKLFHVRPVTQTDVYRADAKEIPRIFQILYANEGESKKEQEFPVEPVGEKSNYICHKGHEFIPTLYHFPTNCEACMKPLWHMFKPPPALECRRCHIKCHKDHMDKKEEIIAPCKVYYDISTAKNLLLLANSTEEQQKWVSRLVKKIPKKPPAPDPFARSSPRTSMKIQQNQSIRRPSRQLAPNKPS
Chain of Mitogen-activated protein kinase 8 (Homo sapiens) (P45983 whole entry): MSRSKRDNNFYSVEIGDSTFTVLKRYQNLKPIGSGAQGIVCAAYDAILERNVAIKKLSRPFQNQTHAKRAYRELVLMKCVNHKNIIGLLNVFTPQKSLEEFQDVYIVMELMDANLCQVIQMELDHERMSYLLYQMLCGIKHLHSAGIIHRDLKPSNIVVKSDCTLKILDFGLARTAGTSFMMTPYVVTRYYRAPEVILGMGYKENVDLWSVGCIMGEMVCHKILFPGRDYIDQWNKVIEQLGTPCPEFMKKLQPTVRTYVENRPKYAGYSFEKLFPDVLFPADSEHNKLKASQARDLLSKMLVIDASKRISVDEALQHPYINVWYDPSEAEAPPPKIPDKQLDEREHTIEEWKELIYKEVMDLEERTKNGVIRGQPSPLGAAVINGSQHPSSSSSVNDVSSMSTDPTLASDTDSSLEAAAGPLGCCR

Usually inhibition stands for the drop in the measured response relative to a control, in per cent. A higher inhibition goes with a strong effect. On to `Cc1cccc(N(C)c2cc(Nc3cccc(C(=O)NCc4ccc(N(C)C)cc4)c3)ncn2)c1`, for which the inhibition in test [1] stood at 0%; in [2], 9%; in test [3], 0%; in test [4], 11%; in test [5] it was 3%; in test [6], 0%. Further, the inhibition was found to be 0% in [7], 0% in [8], 97% in test [9] and 21% in test [10].
As for `Cc1cccc(Oc2ccnc(N3CCN(CC(=O)Nc4cccc5c4CCCC5)CC3)n2)c1`, the inhibition in test [1] amounted to 0%; in [2], 1%; in test [3] it was 0%; in test [4] it was 0%; in [5] it was 0%; in test [6] it was 3%. The inhibition in [7] is 0%; in test [8] it was 16%; in test [9], 0%; in test [10], 0%.
